Data taken from the array DNA melting data of Ke et al. (doi:10.1101/2024.01.08.574731).

Key:
[1] = folding enthalpy; higher = less favourable; fluorescence melt of hairpins on a sequencing array, two-state fit; settings: sodium 0.088 M
Outline: (§1)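 Melting temperature and folding enthalpy were derived from bootstrapped two-state fits. The fitted temperatures were raised by 9.35 °C to agree with UV melts, and four replicates were combined by inverse variance. The underlying data were Cy3 fluorescence images of library hairpins, with annealed Cy3 and quencher oligos, on a sequenced MiSeq flow cell in 50 mM Na-HEPES pH 8.0, 25 mM NaCl, taken in 2.5 °C steps up to 60 °C, normalised to pre-quench Cy3 and to control constructs.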

[2] = melting temperature; fluorescence melt of hairpins on a sequencing array, two-state fit, raised by 9.35 °C to match UV melts; settings: sodium 0.088 M
Outline: as §1

| Sequence | folding enthalpy [1] [kcal/mol] | Tm [2] [°C] |
| --- | --- | --- |
| GATGACCGAAAGGTGATC (((.(((....))).))) | -26.9 | 47.7 |
| GCGATCGAAAGATTACGC ((((((....)))..))) | -30.4 | 42 |
| CGGACGGAAACGTCTCCG ((((((....)))..))) | -11.3 | 35.7 |
| GGAGTCTCGAAAGAGTCC (((..(((....)))))) | -20.1 | 41.7 |
| GCTCCGCGAAAGCTGCGC ((.(.((....)).).)) | -14.5 | 44.4 |
| GCTCACGAAAGTGGAAGC ((((((....)))..))) | -20.9 | 45.4 |
| GCACGTTCGAAAGAATGC (((..(((....)))))) | -16.9 | 29.6 |
| CAGTTGAAAAACTG (((((....))))) | -20.9 | 44.7 |
| GGATGGCGAAAGCCGTCC (((.(((....))).))) | -28.8 | 68.8 |
| GCGTCGGGAAACCGATGC ((.((((....)))).)) | -34 | 65 |
| CGAACGGAAACGTAGTCG ((((((....)))..))) | -10.8 | 26.4 |
| GAATATGGAAACATGTTC (((.(((....))).))) | -32.6 | 37.6 |
| GGGCACCGAAAGGTTCCC (((.(((....))).))) | -32.4 | 52.5 |
| GCTCGAGGAAACTCAAGC (((.(((....))).))) | -30.7 | 37.7 |
| GCGGAAAGCCGC ((((....)))) | -16.3 | 48.5 |
| GGAAGCGAAAGCTGATCC ((((((....)))..))) | -12.4 | 36.9 |
| GATCCAATGATGGATC ((((((....)))))) | -29.3 | 47.6 |
| GCCGACCGAAAGGTGGGC (((.(((....))).))) | -34.4 | 67.4 |
| GACTGAGGAAACTCGGTC (((.(((....))).))) | -41.1 | 50.4 |
| GATCTATCGCTAGATC ((((((....)))))) | -15 | 39.8 |
| GATCCGAGAACGGATC ((((((....)))))) | -37.4 | 54.5 |
| GCAGTCCGAAAGGATTGC (((.(((....))).))) | -46.3 | 60.2 |
| GCGGTGCGAAAGCGCGGC ((.(.((....)).).)) | -25 | 64.5 |
| GATCGTAGCAACGATC ((((((....)))))) | -38.6 | 54.7 |

| Sequence | folding enthalpy [1] [kcal/mol] | Tm [2] [°C] |
| --- | --- | --- |
| GTGGCCGAAAGGCGGCAC ((((((....)))..))) | -13.8 | 46.7 |
| GCTGGGCGAAAGCCAAGC (((.(((....))).))) | -26.8 | 66.8 |
| GATGACGAAAGTCGAATC ((((((....)))..))) | -13.7 | 33 |
| GCAACCGGAAACGGCTGC (((.(((....))).))) | -40.9 | 53 |
| CGGTAGCGGAAACGCCCG (((..(((....)))))) | -23.4 | 48.7 |
| GATCAAACCCTTGATC ((((((....)))))) | -33.4 | 42.7 |
| GGCTCGGGAAACCGGGTC (.(.(((....))).).) | -28.2 | 46.9 |
| GATCAATTAGTTGATC ((((((....)))))) | -35 | 45.6 |
| GCCAGGCGAAAGCCGAGC ((..(((....)))..)) | -13.3 | 52.2 |
| GCGCTGGGAAACTAGCGC (((((.(....).))))) | -32.4 | 67.1 |
| GATCAACACATTGATC ((((((....)))))) | -36.9 | 44.9 |
| GGAACCTCGAAAGAGTCC (((..(((....)))))) | -11.3 | 27 |
| GTACTCTCGAAAGAGTAC (((..(((....)))))) | -36.9 | 52.5 |
| GAGTTTGGAAACAAACTC (((((((....))))))) | -43.1 | 58.3 |
| GTCGACGAAAGTCCTGAC ((((((....)))..))) | -12.9 | 31.6 |
| GTAGCACGAAAGTGATAC (((.(((....))).))) | -39 | 58.4 |
| GGCAACGAAAGTTAGGCC ((((((....)))..))) | -28.3 | 46.2 |
| GTATCCGGAAACAGATAC (((((.(....).))))) | -23.4 | 31.7 |
| GCTTAACGAAAGTTTAGC (((.(((....))).))) | -30.5 | 46.4 |
| GGTAACACGAAAGTGACC (((..(((....)))))) | -17.1 | 37.1 |
| GCTACAACGAAAGTTAGC (((..(((....)))))) | -18.6 | 33.4 |
| CAGCTGAAAAGCTG (((((....))))) | -25.4 | 58.6 |
| GTACGCGAAAGCGCATAC ((((((....)))..))) | -5.57 | 22.5 |
| GGGTAGCCGAAAGGCCCC (((..(((....)))))) | -16.1 | 54 |

| Sequence | folding enthalpy [1] [kcal/mol] | Tm [2] [°C] |
| --- | --- | --- |
| GGGTAGCGAAAGCTTCCC (((.(((....))).))) | -36.5 | 56.6 |
| GCTGCCGAAAGGCTAAGC ((((((....)))..))) | -16.8 | 53.8 |
| GATCCTCGCCAGGATC ((((((....)))))) | -37.4 | 50.7 |
| GTAGGCGGAAACGCTTAC (((.(((....))).))) | -23.1 | 48.2 |
| GCCAGAGGAAACTCTGAC (.(((((....))))).) | -18.3 | 38.6 |
| GCCTCGCGAAAGCTATGC ((.(.((....)).).)) | -4.77 | 15.9 |
| GTAAGCGCGAAAGCGTAC (((..(((....)))))) | -9.28 | 28.8 |
| GGAGTCGAAAGACATTCC ((((((....)))..))) | -12.7 | 27.9 |
| GATCACGTCGGTGATC ((((((....)))))) | -36.5 | 59.7 |
| GCCTACGGAAACGCAGGC ((((.((....)).)))) | -27.6 | 52.6 |
| GCAGCACGAAAGTGTTGC (((.(((....))).))) | -37.2 | 60.6 |
| GCGACCGGTCGC ((((....)))) | -55.6 | 62 |
| GTGACGGAAACGTCAC ((((((....)))))) | -32.9 | 68.7 |
| GATCACTCTGTGATC ((((((...)))))) | -35.8 | 61.6 |
| GCTAAGGGAAACTTTAGC (((((.(....).))))) | -21.1 | 37.9 |
| GATCCCCAAGGGGATC ((((((....)))))) | -37.4 | 65 |
| GATCCGCACCGGATC ((((((...)))))) | -29.4 | 57.1 |
| GATCTCTATAGAGATC ((((((....)))))) | -38.7 | 55 |
| GACATTGCGAAAGCAGTC (((..(((....)))))) | -10 | 32.4 |
| GATCTATTGTAGATC ((((((...)))))) | -22.8 | 41 |
| GATCTCGGACGAGATC ((((((....)))))) | -35.1 | 60.3 |
| GATCTAACGATAGATC ((((((....)))))) | -29.4 | 34.1 |
| GTATCCGAAAGGATTTAC ((((((....)))..))) | -12 | 30.6 |
| GATCAACTTCTTGATC ((((((....)))))) | -30 | 43.9 |

| Sequence | folding enthalpy [1] [kcal/mol] | Tm [2] [°C] |
| --- | --- | --- |
| GATCAAGCATTGATC ((((((...)))))) | -47.9 | 52.1 |
| GAGCGTGGAAACGTGCTC ((((..(....)..)))) | -19.3 | 47.6 |
| GATCTGTTCACAGATC ((((((....)))))) | -35.1 | 56.9 |
| GCGTAAGGAAACTTGCGC (((.(((....))).))) | -39.4 | 54.6 |
| GCAATGAAAATTGC (((((....))))) | -22.7 | 50.7 |
| GTATAGCGAAAGCTTAC (((.(((....)))))) | -12.8 | 39.2 |
| GCACCCCCGAAAGGGTGC (((..(((....)))))) | -30.6 | 66.6 |
| GCGGTTTGCCGC ((((....)))) | -41.2 | 60.6 |
| GACCGGGGAAACTCGGTC (((((.(....).))))) | -50.3 | 56.3 |
| GATGACCGAAAGGTATC (((.(((....)))))) | -16.6 | 34.7 |
| GATCATTTGATGATC ((((((...)))))) | -38.2 | 46.6 |
| TGGCTGAAAAGCCA (((((....))))) | -18.4 | 57.9 |
| GTCATCGGAAACGACGAC (((.(((....))).))) | -29.7 | 43.2 |
| GCAATCGAAAGATGCTGC ((((((....)))..))) | -28.2 | 51.1 |
| GATCCGATGACGGATC ((((((....)))))) | -35.4 | 58.2 |
| GTGACACGAAAGTGACAC (((.(((....))).))) | -39.7 | 58.7 |
| ACTGTGAAAACAGT (((((....))))) | -21.8 | 46.1 |
| GAGGGCGGAAACACCCTC (((((.(....).))))) | -33.7 | 49.6 |
| GGACTCGGAAACAAGTCC (((((.(....).))))) | -27.8 | 42.2 |
| GGCCAAGGAAACCTAGCC (((.(.(....).).))) | -27.2 | 31.3 |
| GGCTTCGGAAACGGAGTC (.((.((....)).)).) | -24.1 | 39.9 |
